According to ChEMBL document CHEMBL2040708, “Rational design, synthesis, and pharmacological properties of pyranochalcone derivatives as potent anti-inflammatory agents” (Eur J Med Chem, 2012):
Activity calls are given as the source filed them. No cut-off for these calls is given here.

Columns and labels:
[1] = biological target: T1, Nitric oxide synthase, inducible (Mus musculus, UniProt P29477); assay: Inhibition of iNOS in mouse RAW264.7 cells assessed as inhibition of LPS-induced nitric oxide production for 2 hrs by DAF-FMDA dye based fluorometric assay; assay type: cell-based
T1 sequence (P29477 whole entry): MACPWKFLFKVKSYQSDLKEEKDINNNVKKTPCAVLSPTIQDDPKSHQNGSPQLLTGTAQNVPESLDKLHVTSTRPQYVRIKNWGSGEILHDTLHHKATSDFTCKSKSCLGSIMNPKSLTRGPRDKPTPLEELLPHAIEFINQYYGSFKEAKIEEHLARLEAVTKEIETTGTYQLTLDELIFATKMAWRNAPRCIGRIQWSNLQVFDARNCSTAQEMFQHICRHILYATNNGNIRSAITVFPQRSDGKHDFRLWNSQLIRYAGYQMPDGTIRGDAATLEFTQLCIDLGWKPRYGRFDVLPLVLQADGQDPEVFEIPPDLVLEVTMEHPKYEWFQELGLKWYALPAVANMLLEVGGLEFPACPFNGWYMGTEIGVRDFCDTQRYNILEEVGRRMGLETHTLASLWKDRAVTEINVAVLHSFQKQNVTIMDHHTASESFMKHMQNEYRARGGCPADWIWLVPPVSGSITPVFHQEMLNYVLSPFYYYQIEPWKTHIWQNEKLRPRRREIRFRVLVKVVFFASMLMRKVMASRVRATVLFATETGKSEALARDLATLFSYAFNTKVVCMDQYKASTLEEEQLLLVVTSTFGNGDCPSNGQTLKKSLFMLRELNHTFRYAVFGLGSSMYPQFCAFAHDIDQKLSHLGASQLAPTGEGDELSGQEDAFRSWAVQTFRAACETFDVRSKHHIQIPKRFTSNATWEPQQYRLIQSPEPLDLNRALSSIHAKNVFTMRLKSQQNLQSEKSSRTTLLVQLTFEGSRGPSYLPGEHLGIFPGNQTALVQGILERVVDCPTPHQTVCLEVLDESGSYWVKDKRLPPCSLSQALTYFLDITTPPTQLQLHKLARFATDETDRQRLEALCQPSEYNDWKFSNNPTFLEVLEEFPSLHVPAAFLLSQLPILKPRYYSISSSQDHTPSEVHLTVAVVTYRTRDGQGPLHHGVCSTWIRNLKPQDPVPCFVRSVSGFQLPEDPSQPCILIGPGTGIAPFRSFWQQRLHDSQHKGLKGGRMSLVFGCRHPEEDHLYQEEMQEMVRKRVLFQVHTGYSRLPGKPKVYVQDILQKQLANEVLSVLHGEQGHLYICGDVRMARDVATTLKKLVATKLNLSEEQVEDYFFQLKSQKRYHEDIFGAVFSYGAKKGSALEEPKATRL

[2] = system: Mus musculus; assay: Antiinflammatory activity in ICR mouse assessed as decrease in carrageenan-induced paw edema at 10 mg/kg, ip administered 30 mins prior to carrageenan-challenge measured at 4 hrs relative to vehicle treated control; assay type: functional; conditions: route intraperitoneal
In short: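 Male ICR mice dosed i.p. 30 min before subplantar injection of freshly prepared 1% carrageenan suspension into the right hind paw. Footpad thickness measured with a gauge caliper at 1, 2, 3, 4 and 5 h. Inhibition calculated from increase in paw thickness versus the control group; mean (SEM), n = 5.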

[3] = system: Rattus norvegicus; assay: Antiarthritic activity in Lewis rat adjuvant-induced arthritis model assessed as decrease in complete Freund's adjuvant-induced weight loss administered daily oral doses for 14 days post inflammation development signs; assay type: functional, organism-based
In short: (§1)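 Male Lewis rats, 12 weeks old, six per group, injected with CFA at the tail base. Vehicle (2% Tween 80/0.5% methylcellulose) given orally for 7 d until full joint inflammation, then randomized and dosed orally daily for 14 d at 10 or 25 mg/kg. Arthritis scored daily on hind paw erythema, swelling, joint tenderness, movement and posture. Body weight tracked; means ± S.E.M.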

[4] = system: RAW264.7; assay: Cytotoxicity against mouse RAW264.7 cells after 24 hrs by MTT assay in the presence of LPS; assay type: cell-based; conditions: RAW264.7, 24 h
[5] = system: Rattus norvegicus; assay: Antiarthritic activity in Lewis rat adjuvant-induced arthritis model assessed as decrease in complete Freund's adjuvant-induced suppression of histopathological changes at 25 mg/kg/day, po for 14 days post inflammation development signs by Hematoxylin and eosin staining; assay type: functional, organism-based
In short: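 CFA-induced arthritis in male Lewis rats, dosed orally each day for 14 d after a 7 d vehicle lead-in. Animals sacrificed, foot pads fixed in neutral buffered formal saline and embedded in paraffin. 5 µm sections stained with H&E and examined under the microscope.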

[6] = system: RAW264.7; assay: Cytotoxicity against mouse RAW264.7 cells after 24 hrs by MTT assay in the absence of LPS; assay type: cell-based; conditions: RAW264.7, 24 h
In short: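 RAW264.7 cells at 5 × 10⁴/well, exposed to a range of concentrations in serum-free medium for 24 h. MTT (5 mg/mL in saline) added for a further 4 h, formazan dissolved in DMSO, absorbance read at 540 nm. Viability expressed relative to the blank control.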

[7] = system: Rattus norvegicus; assay: Antiarthritic activity in Lewis rat adjuvant-induced arthritis model assessed as decrease in complete Freund's adjuvant-induced arthritis administered daily oral doses for 14 days post inflammation development signs; assay type: functional, organism-based; in short: as §1

COc1ccc(/C=C/C(=O)c2ccc3c(c2O)C=CC(C)(C)O3)cc1OC
IC50 [1]: 7.9 µM
inhibition in vivo at 10 mg/kg [2]: 52.4%
inhibition [3]: Active
IC50 [4]: > 80 µM
inhibition [5]: Active
IC50 [6]: > 80 µM
inhibition [7]: Dose-dependent effect

COc1cc(/C=C/C(=O)c2ccc3c(c2O)C=CC(C)(C)O3)cc(OC)c1OC
IC50 [1]: 6.2 µM
inhibition in vivo at 10 mg/kg [2]: 34.4%
IC50 [4]: > 80 µM
IC50 [6]: > 80 µM

CC1(C)C=Cc2c(ccc(C(=O)/C=C/c3ccc(Br)cc3)c2O)O1
IC50 [1]: 17.8 µM
inhibition in vivo at 10 mg/kg [2]: 27.6%
IC50 [4]: > 80 µM
IC50 [6]: > 80 µM

COc1ccc2c(c1)c(CC(=O)O)c(C)n2C(=O)c1ccc(Cl)cc1 [INDOMETHACIN]
IC50 [1]: 20 µM
inhibition in vivo at 10 mg/kg [2]: 45.8%
IC50 [4]: > 80 µM
IC50 [6]: > 80 µM

CC1(C)C=Cc2c(ccc(C(=O)/C=C/c3cccc(F)c3)c2O)O1
IC50 [1]: 5.4 µM
inhibition in vivo at 10 mg/kg [2]: 9%
IC50 [4]: > 80 µM
IC50 [6]: > 80 µM
